From ChEMBL document CHEMBL3414514, “Synthesis and pharmacological evaluation of novel bisindole derivatives bearing oximes moiety: identification of novel proapoptotic agents” (Eur J Med Chem, 2015)
Calls of active or inactive are those of the source. No cut-off for these calls is given here.

Tests used:
[1] = test system: T-24; assay: Induction of apoptosis in human T24 cells assessed as increase in Bax protein expression after 6 to 24 hrs by Western blotting analysis; assay type: functional, cell-based
[2] = test system: MGC-803; assay: Cytotoxicity against human MGC803 cells after 2 days by MTT assay; assay type: functional, cell-based; conditions: MGC-803, 48 h
Procedure, shortened: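 Cells grown in medium with 10% heat-inactivated FBS at 37 C under 5% CO2. Compounds dissolved in medium with 1% DMSO; controls received 1% DMSO. After 2 days, MTT (10 mg/mL) added for 4 h, formazan dissolved in DMSO and absorbance read at 570/630 nm. Survival taken relative to negative control; IC50 by Bliss method (n = 5), at least three independent experiments.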

[3] = test system: T-24; assay: Induction of apoptosis in human T24 cells assessed as increase in intracellular ROS level at 5 to 20 uM after 24 hrs by DCFH/DA staining-based fluorescence microscopic analysis; assay type: functional, cell-based
[4] = test system: T-24; assay: Induction of apoptosis in human T24 cells assessed as increase in caspase-7 protein expression at 20 uM after 6 to 24 hrs by Western blotting analysis; assay type: functional, cell-based
[5] = Cell cycle arrest in human T24 cells assessed as accumulation at G2 phase at 10 uM after 48 hrs by Rnase A/propidium iodide staining-based flow cytometry (reference value: 3.58%); assay type: functional; conditions: T-24
Procedure, shortened: (§1)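 T24 cells exposed to […] for 48 h, washed with ice-cold PBS, then fixed and permeabilized overnight in ice-cold 70% ethanol. RNase A (100 mg/mL) treatment at 37 C for 30 min, then PI staining (1 mg/mL) in the dark at 4 C for 30 min. Flow cytometry gave the percentage of cells in G1, S and G2 phase.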

[6] = Cell cycle arrest in human T24 cells assessed as accumulation at S phase at 10 uM after 48 hrs by Rnase A/propidium iodide staining-based flow cytometry (reference value: 62%); assay type: functional; conditions: T-24; procedure, shortened: as §1
[7] = test system: T-24; assay: Induction of apoptosis in human T24 cells assessed as early apoptotic cells at 20 uM after 24 hrs by annexin-V-FITC/propidium iodide staining-based flow cytometry (reference value: 2.74%); assay type: functional
[8] = Cell cycle arrest in human T24 cells assessed as accumulation at G2 phase at 5 uM after 48 hrs by Rnase A/propidium iodide staining-based flow cytometry (reference value: 3.58%); assay type: functional; conditions: T-24; procedure, shortened: as §1
[9] = Cell cycle arrest in human T24 cells assessed as increase in p16 level after 24 hrs by Western blotting analysis; assay type: functional, cell-based; conditions: T-24
Procedure, shortened: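 T24 cells treated at […] for 24 h and lysed in ice-cold RIPA buffer with protease inhibitors and NaF. Protein measured by Bradford; 30 micrograms per lane run on 12% SDS-PAGE and transferred to PVDF. Blocked 2 h at room temperature, primary antibody overnight at 4 C, HRP secondary (1:2000) 1 h, chemiluminescence detection.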

[10] = test system: T-24; assay: Induction of apoptosis in human T24 cells assessed as necrotic cells at 5 to 20 uM after 24 hrs by AO/EB staining-based fluorescence microscopic analysis; assay type: functional, cell-based
Procedure, shortened: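 T24 cells seeded at 5 × 10^4 cells/mL on cover slips. Medium was replaced with fresh medium containing 10% FBS and compound at 5, 10 or 20 µM for 24 h. Cover slips were inverted onto AO/EB stain and viewed by fluorescence microscopy. Live cells score uniform green, early apoptotic green-yellow, late apoptotic orange, and necrotic orange without condensed chromatin. Untreated cells served as control.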

[11] = test system: T-24; assay: Induction of apoptosis in human T24 cells assessed as viable cells at 5 uM after 24 hrs by annexin-V-FITC/propidium iodide staining-based flow cytometry (reference value: 93.5%); assay type: functional; conditions: T-24, 24 h, read-out: Activity

With `COc1ccc2c(c1)/C(=N\O)C(c1c[nH]c3ccc(OC)cc13)=N2` the Activity [1] was “Dose-dependent effect”, the IC50 [2] was 7.66 µM and the Activity [3] was “Active”. The Activity [4] was “Active”, the Activity [5] was 5.47% and the Activity [6] was 37.5%. The Activity [7] was 32.7%, the Activity [8] was 3.11% and the Activity [9] was “Dose-dependent effect”. For the same molecule, the Activity [10] was “inactive” and the viability at 5 µM [11] was 85.9%.
